Source: ChEMBL document CHEMBL3407469, “Development of benzimidazole derivatives to inhibit HIV-1 replication through protecting APOBEC3G protein” (Eur J Med Chem, 2015)
The source made the active and inactive calls. The rule behind the calls is not given here.

Legend:
[1] = test system: Mus musculus; assay: Toxicity in Balb/c mouse assessed as effect on AST level at 500 to 1000 mg/kg, ip; type: organism-based; set-up: dose 500-1000 mg/kg, route intraperitoneal; details: in vivo
Procedure, shortened: (§1)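 Male Balb/c mice aged 4–6 weeks were randomized into three groups (5 mice) and given a single intraperitoneal injection of 0, 500 or 1000 mg/kg. Body weight was followed for two weeks. On day 14, mice were sacrificed. Heart, liver, lung, spleen and kidney were fixed in 4% formaldehyde for H&E staining, and blood was analysed for AST, ALT, BUN and creatinine.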

[2] = test system: Human immunodeficiency virus 1; assay: Antiviral activity against X4 tropic HIV-1 clone pNL4-3 infected in human PBMC cells assessed as reduction in p24 antigen at 0.00005 to 5 uM after 4 days by ELISA; type: functional, organism-based
[3] = test system: Mus musculus; assay: Toxicity in Balb/c mouse assessed as abnormality in heart at 500 to 1000 mg/kg, ip; type: organism-based; set-up: dose 500-1000 mg/kg, route intraperitoneal; details: in vivo; procedure, shortened: as §1
[4] = test system: 293T; assay: Inhibition of full-length X4 tropic HIV-1 clone pNL4-3 Vif/human APOBEC3G complex transfected in human 293T cells measured at 50 uM after 48 hrs by GFP-based fluorescence assay relative to control; type: cell-based
Procedure, shortened: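 This was the primary screen in 293T cells co-transfected with HA-Vif and A3G-GFP plasmids (Lipofectamine 2000) and given a single compound concentration. DMSO-only wells and A3G-GFP-only transfected wells served as controls. GFP was read after 48 h. A3G-GFP MFI fold change was scored as −, none or <1; +, 1–2; ++, 2–3; +++, >3.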

[5] = test system: Mus musculus; assay: Toxicity in Balb/c mouse assessed as abnormality in liver at 500 to 1000 mg/kg, ip; type: organism-based; set-up: dose 500-1000 mg/kg, route intraperitoneal; details: in vivo; procedure, shortened: as §1
[6] = test system: 293T; assay: Inhibition of full-length X4 tropic HIV-1 clone pNL4-3 Vif binding to ElonginC (unknown origin) transfected in human 293T cells measured at 50 uM after 48 hrs by co-immunoprecipitation assay; type: cell-based
Procedure, shortened: (§2)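 293T cells were transfected with HA-tagged Vif plus Flag-tagged EloC/EloB/Cul5 plasmids and treated with compound or DMSO. After 48 h, cells were lysed in IP lysis buffer. Lysates were incubated with anti-HA beads overnight at 4 °C and washed three times in lysis buffer before analysis of co-precipitated partners.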

[7] = test system: Human immunodeficiency virus 1; assay: Antiviral activity against X4 tropic HIV-1 clone pNL4-3 infected in H9 cells assessed as reduction in p24 antigen after 4 days by ELISA; type: functional, organism-based; details: Human immunodeficiency virus 1, pNL4-3, H9, 96 h
[8] = test system: Mus musculus; assay: Toxicity in Balb/c mouse assessed as effect on ALT level at 500 to 1000 mg/kg, ip; type: organism-based; set-up: dose 500-1000 mg/kg, route intraperitoneal; details: in vivo; procedure, shortened: as §1
[9] = test system: 293T; assay: Inhibition of full-length X4 tropic HIV-1 clone pNL4-3 Vif/human APOBEC3G complex transfected in human 293T cells assessed as increase in cellular APOBEC3G level measured after 48 hrs by fluorescence microscopy relative to control; type: cell-based
Procedure, shortened: (§3)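 293T cells were co-transfected with Vif and A3G-GFP plasmids, then treated with DMSO or a dilution series of compound. After 48 h, A3G-GFP was measured as mean fluorescence intensity on a plate reader, by western blot, or by fluorescence microscopy, each compared with the DMSO control.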

[10] = test system: Mus musculus; assay: Toxicity in Balb/c mouse assessed as effect on BUN level at 500 to 1000 mg/kg, ip; type: organism-based; set-up: dose 500-1000 mg/kg, route intraperitoneal; details: in vivo; procedure, shortened: as §1
[11] = test system: Mus musculus; assay: Toxicity in Balb/c mouse assessed as abnormality in lung at 500 to 1000 mg/kg, ip; type: organism-based; set-up: dose 500-1000 mg/kg, route intraperitoneal; details: in vivo; procedure, shortened: as §1
[12] = test system: Mus musculus; assay: Toxicity in Balb/c mouse assessed as abnormality in kidney at 500 to 1000 mg/kg, ip; type: organism-based; set-up: dose 500-1000 mg/kg, route intraperitoneal; details: in vivo; procedure, shortened: as §1
[13] = test system: Mus musculus; assay: Toxicity in Balb/c mouse assessed as effect on CRE level at 500 to 1000 mg/kg, ip; type: organism-based; set-up: dose 500-1000 mg/kg, route intraperitoneal; details: in vivo; procedure, shortened: as §1
[14] = test system: Mus musculus; assay: Toxicity in Balb/c mouse assessed as abnormality in spleen at 500 to 1000 mg/kg, ip; type: organism-based; set-up: dose 500-1000 mg/kg, route intraperitoneal; details: in vivo; procedure, shortened: as §1
[15] = test system: 293T; assay: Inhibition of full-length X4 tropic HIV-1 clone pNL4-3 Vif/human APOBEC3G complex transfected in human 293T cells assessed as increase in cellular APOBEC3G level measured after 48 hrs by Western blot analysis relative to control; type: cell-based; procedure, shortened: as §3
[16] = test system: 293T; assay: Inhibition of full-length X4 tropic HIV-1 clone pNL4-3 Vif binding to ElonginB (unknown origin) transfected in human 293T cells measured at 50 uM after 48 hrs by co-immunoprecipitation assay; type: cell-based; procedure, shortened: as §2
[17] = test system: Mus musculus; assay: Toxicity in Balb/c mouse assessed as change in body weight at 500 to 1000 mg/kg, ip; type: organism-based; set-up: dose 500-1000 mg/kg, route intraperitoneal; details: in vivo; procedure, shortened: as §1
[18] = test system: 293T; assay: Inhibition of full-length X4 tropic HIV-1 clone pNL4-3 Vif binding to Cullin5 (unknown origin) transfected in human 293T cells measured at 50 uM after 48 hrs by co-immunoprecipitation assay; type: cell-based; procedure, shortened: as §2
[19] = Cytotoxicity against human H9 cells by MTS assay; type: cell-based
[20] = (§4) Inhibition of purified X4 tropic HIV-1 clone pNL4-3 His tagged Vif binding to recombinant human APOBEC3G expressed in Escherichia coli BL21 assessed as reduction in max resonance unit at 9 uM preincubated with APOBEC3G for 30 mins by surface plasmon resonance method relative to untreated A3G protein control
Procedure, shortened: (§5)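 His-tagged Vif and A3G were expressed from pET32a in E. coli BL21 with 1 mM IPTG and purified on Ni-agarose (500 mM imidazole elution). Vif-His was immobilized on a CM5 chip in 10 mM acetate, pH 4.0, then blocked with 1 M ethanolamine. A3G-His was pre-incubated at 25 °C for 30 min with compound or DMSO in 10 mM PBS with 5% DMSO before injection. SPR binding was read as max resonance units.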

[21] = as §4, with “4” for “9”; procedure, shortened: as §5

For `COc1cc(/C=C(\C#N)c2nc3ccccc3[nH]2)ccc1O`, the Activity [1] was “Non-toxic”, the Activity [2] was “Active” and the Activity [3] was “Non-toxic”. The fold change (FC) [4] was greater than 3, the Activity [5] was “Non-toxic” and the inhibition [6] was “inactive”. The IC50 [7] was 58 nM, the Activity [8] was “Non-toxic” and the inhibition [9] was “Dose-dependent effect”. The Activity [10] was “Non-toxic”, the Activity [11] was “Non-toxic” and the Activity [12] was “Non-toxic”. For the same compound, the Activity [13] was “Non-toxic”, the Activity [14] was “Non-toxic” and the inhibition [15] was “Dose-dependent effect”. For the same compound, the inhibition [16] was “inactive”, the Activity [17] was “Non-toxic” and the inhibition [18] was “inactive”. The CC50 [19] was greater than 50000 nM and the inhibition [20] was 17%.

For `CCN(CC)c1ccc(/C=C(\C#N)c2nc3ccccc3[nH]2)cc1`, the Activity [1] was “Non-toxic”, the Activity [2] was “Active” and the Activity [3] was “Non-toxic”. For the same compound, the fold change (FC) [4] was greater than 3, the Activity [5] was “Non-toxic” and the inhibition [6] was “inactive”. The IC50 [7] was 3.45 nM, the Activity [8] was “Non-toxic” and the inhibition [9] was “Dose-dependent effect”. The inhibition [21] was 17%, the Activity [10] was “Non-toxic” and the Activity [11] was “Non-toxic”. For the same compound, the Activity [12] was “Non-toxic”, the Activity [13] was “Non-toxic” and the Activity [14] was “Non-toxic”. For the same compound, the inhibition [15] was “Dose-dependent effect”, the inhibition [16] was “inactive” and the Activity [17] was “Non-toxic”. The inhibition [18] was “inactive” and the CC50 [19] was greater than 50000 nM.
